# Columns and labels:
# [1] = tested on: Staphylococcus aureus; assay: Antibacterial activity was determined against clinically isolated Levofloxacin-methicillin resistant Staphylococcus aureus (LVFX-r MRSA) strains (74 strains); assay type: functional
# [2] = tested on: Enterococcus sp.; assay: Antibacterial activity was determined against clinically isolated vancomycin-A resistant enterococci (VRE) strains (33 strains); assay type: functional
# [3] = tested on: Streptococcus pneumoniae; assay: Antibacterial activity was determined against clinically isolated penicillin resistant Streptococcus pneumoniae (PRSP) strains (50 strains); assay type: functional
# [4] = tested on: Enterococcus sp.; assay: Antibacterial activity was determined against clinically isolated vancomycin-B resistant enterococci (VRE) strains (10 strains); assay type: functional
# [5] = Mortality was determined after 100 mg/kg dose administered intravenously to 5-week old male mice at a speed of 0.2 mL/min counted on day 7 for total 2 mice; assay type: ADME, organism-based; set-up: dose 100 mg/kg, route intravenous; details: mouse, in vivo, iv
# Method in brief: (§1)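 Male Slc:ddY mice, 5 weeks old. Compound dissolved in 0.1 N NaOH in saline at varied concentrations and given as a single IV injection at 0.2 mL/min, total volume 10 mL/kg body weight. Deaths counted on day 7 and reported as dead/tested.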
# [6] = tested on: Klebsiella pneumoniae; assay: Antibacterial activity was determined against Klebsiella pneumoniae type II strain after incubation at 37 degrees C for 18 h; assay type: functional
# [7] = tested on: Staphylococcus epidermidis; assay: Antibacterial activity was determined against Staphylococcus epidermis 56500 strain after incubation at 37 degrees C for 18 h; assay type: functional
# [8] = tested on: Escherichia coli; assay: Antibacterial activity was determined against Escherichia coli NIHJ strain after incubation at 37 degrees C for 18 h; assay type: functional
# [9] = Mortality was determined after 50 mg/kg dose administered intravenously to 5-week old male mice at a speed of 0.2 mL/min counted on day 7 for total 5 mice; assay type: ADME, organism-based; set-up: dose 50 mg/kg, route intravenous; details: mouse, in vivo, iv; method in brief: as §1
# [10] = tested on: Streptococcus pyogenes; assay: Antibacterial activity was determined against Streptococcus pyogenes G-36 strain after incubation at 37 degrees C for 18 h; assay type: functional
# [11] = tested on: Streptococcus pneumoniae; assay: Antibacterial activity was determined against Streptococcus pneumoniae J-24 strain after incubation at 37 degrees C for 18 h; assay type: functional
# [12] = tested on: Staphylococcus aureus; assay: Antibacterial activity was determined against Staphylococcus aureus FDA 209-P strain after incubation at 37 degrees C for 18 h; assay type: functional
# [13] = tested on: Streptococcus mitis; assay: Antibacterial activity was determined against Streptococcus mitis IID685 strain after incubation at 37 degrees C for 18 h; assay type: functional
# [14] = Mortality was determined after 150 mg/kg dose administered intravenously to 5-week old male mice at a speed of 0.2 mL/min counted on day 7 for total 2 mice; assay type: ADME, organism-based; set-up: dose 150 mg/kg, route intravenous; details: mouse, in vivo, iv; method in brief: as §1
# [15] = tested on: Enterococcus faecalis; assay: Antibacterial activity was determined against Enterococcus faecalis ATCC 19433 strain after incubation at 37 degrees C for 18 h; assay type: functional; details: ATCC 19433, 18 h
# [16] = tested on: Pseudomonas aeruginosa; assay: Antibacterial activity was determined against Pseudomonas aeruginosa PAO1 strain after incubation at 37 degrees C for 18 h; assay type: functional
# [17] = Mortality was determined after 100 mg/kg dose administered intravenously to 5-week old male mice at a speed of 0.2 mL/min counted on day 7 for total 5 mice; assay type: ADME, organism-based; set-up: dose 100 mg/kg, route intravenous; details: mouse, in vivo, iv; method in brief: as §1
# [18] = Solubility was determined in water; assay type: physicochemical
# [19] = Toxicity was determined as presence of micronucleated reticulocytes (MNRET) in blood at 24 and 48 hr after 100 mg/kg dose administered intravenously to 5-week old male mice; positive.; assay type: organism-based; set-up: dose 100 mg/kg, route intravenous; details: mouse, in vivo, iv
# [20] = Toxicity was determined as presence of micronucleated reticulocytes (MNRET) in blood at 24 and 48 hr after 100 mg/kg dose administered intravenously to 5-week old male mice; negative.; assay type: organism-based; set-up: dose 100 mg/kg, route intravenous; details: mouse, in vivo, iv
# [21] = Mortality was determined after 50 mg/kg dose administered intravenously to 5-week old male mice at a speed of 0.2 mL/min counted on day 7 for total 2 mice; assay type: ADME, organism-based; set-up: dose 50 mg/kg, route intravenous; details: mouse, in vivo, iv; method in brief: as §1
Compound,MIC50 [1],MIC90 [1],MIC50 [2],MIC90 [2],MIC50 [3],MIC90 [3],MIC50 [4],MIC90 [4],MIC [6],MIC [7],MIC [8],MIC [10],MIC [11],MIC [12],MIC [13],Dead [14],MIC [15],MIC [16],also measured
CC(=O)N[C@@H]1[C@H](Oc2c3cc4cc2Oc2ccc(cc2Cl)[C@@H](O[C@@H]2O[C@@H](CO)[C@@H](O)[C@H](O)[C@@H]2NC(C)=O)[C@@H]2NC(=O)[C@H](NC(=O)[C@@H]4NC(=O)[C@H]4NC(=O)[C@@H](Cc5ccc(c(Cl)c5)O3)NC(=O)[C@H](N)c3ccc(O)c(c3)Oc3cc(O)cc4c3)c3ccc(O)c(c3)-c3c(O[C@H]4O[C@H](CO)[C@@H](O)[C@@H](O)[C@@H]4O)cc(O)cc3[C@@H](C(=O)O)NC2=O)O[C@@H](CO)[C@@H](O)[C@@H]1O,0.5 µg/mL,1 µg/mL,32 µg/mL,64 µg/mL,0.25 µg/mL,0.5 µg/mL,1 µg/mL,2 µg/mL,,,,,,,,,,,
Cc1c(N2C[C@H](F)[C@@H](C3(N)CC3)C2)c(F)c(N)c2c(=O)c(C(=O)O)cn([C@@H]3C[C@@H]3F)c12,,,,,,,,,0.013 µg/mL,≤ 3 ng/mL,≤ 3 ng/mL,≤ 0.003 µg/mL,≤ 0.003 µg/mL,≤ 3 ng/mL,≤ 3 ng/mL,2,0.013 µg/mL,0.2 µg/mL,Dead [5]: 2; Dead [9]: 0
Cc1c(N2CC[C@@H](C3(N)CC3)C2)c(F)c(N)c2c(=O)c(C(=O)O)cn([C@@H]3C[C@@H]3F)c12,,,,,,,,,0.025 µg/mL,≤ 3 ng/mL,≤ 3 ng/mL,≤ 0.003 µg/mL,≤ 0.003 µg/mL,≤ 3 ng/mL,≤ 3 ng/mL,2,0.013 µg/mL,0.1 µg/mL,Dead [17]: 0; solubility [18]: 39 µg/mL; Toxicity [19]: Toxic
Cc1c(N2C[C@H](C3(N)CC3)C(F)(F)C2)c(F)c(N)c2c(=O)c(C(=O)O)cn([C@@H]3C[C@@H]3F)c12,,,,,,,,,0.013 µg/mL,≤ 3 ng/mL,≤ 3 ng/mL,≤ 0.003 µg/mL,≤ 0.003 µg/mL,≤ 3 ng/mL,≤ 3 ng/mL,2,0.013 µg/mL,0.2 µg/mL,Dead [17]: 1; Toxicity [20]: Non-toxic
"Cc1c(N2CC[C@@H](CN)C2)c(F)c(N)c2c(=O)c(C(=O)O)cn(C3C[C@@H]3F)c12 (single isomer, unassigned)",,,,,,,,,0.1 µg/mL,6 ng/mL,13 ng/mL,0.013 µg/mL,0.013 µg/mL,≤ 3 ng/mL,6 ng/mL,2,0.025 µg/mL,0.1 µg/mL,Dead [5]: 2; solubility [18]: 404 µg/mL; Dead [21]: 2
"CC(=O)NCC1CN(c2ccc(N3CCOCC3)c(F)c2)C(=O)O1 (single isomer, unassigned) [LINEZOLID]",2 µg/mL,2 µg/mL,2 µg/mL,2 µg/mL,0.5 µg/mL,0.5 µg/mL,2 µg/mL,2 µg/mL,,,,,,,,,,,
NCC[C@H](O)C(=O)N[C@@H]1C[C@H](N)[C@@H](O[C@H]2O[C@H](CN)CC[C@H]2N)[C@H](O)[C@H]1O[C@H]1O[C@H](CO)[C@@H](O)[C@H](N)[C@H]1O [ARBEKACIN],8 µg/mL,32 µg/mL,16 µg/mL,64 µg/mL,16 µg/mL,32 µg/mL,32 µg/mL,> 128 µg/mL,,,,,,,,,,,
O=C(O)c1cn(C2CC2)c2cc(N3CCNCC3)c(F)cc2c1=O [CIPROFLOXACIN],,,,,,,,,0.025 µg/mL,200 ng/mL,≤ 3 ng/mL,1.56 µg/mL,0.39 µg/mL,50 ng/mL,780 ng/mL,,0.78 µg/mL,0.05 µg/mL,
